Test results reported in ChEMBL document CHEMBL3120099, “Novel S1P(1) receptor agonists--part 2: from bicyclo[3.1.0]hexane-fused thiophenes to isobutyl substituted thiophenes” (J Med Chem, 2014).
pEC50: −log10 of the molar value.

Legend:
[1] = biological target: Sphingosine 1-phosphate receptor 3 (Homo sapiens, UniProt Q99500); experiment: Agonist activity at human recombinant S1P3 receptor expressed in CHO cells assessed as membrane-bound 35S-GTPgammaS incubated 30 mins prior to substrate addition measured after 1 hr by topcount scintillation counting analysis; assay type: functional, cell-based
Sphingosine 1-phosphate receptor 3, sequence (Q99500 whole entry): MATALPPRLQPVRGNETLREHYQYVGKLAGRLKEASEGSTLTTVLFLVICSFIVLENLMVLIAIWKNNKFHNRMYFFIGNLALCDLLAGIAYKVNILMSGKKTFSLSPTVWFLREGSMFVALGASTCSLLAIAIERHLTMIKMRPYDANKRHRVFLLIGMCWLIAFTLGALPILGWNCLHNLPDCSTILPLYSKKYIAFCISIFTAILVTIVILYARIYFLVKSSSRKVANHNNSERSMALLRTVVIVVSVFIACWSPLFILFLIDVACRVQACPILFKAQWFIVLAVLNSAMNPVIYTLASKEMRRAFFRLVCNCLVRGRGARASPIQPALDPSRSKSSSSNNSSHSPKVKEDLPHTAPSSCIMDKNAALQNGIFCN

[2] = biological target: Sphingosine 1-phosphate receptor 1 (Homo sapiens, UniProt P21453); experiment: Agonist activity at human recombinant S1P1 receptor expressed in CHO cells assessed as membrane-bound 35S-GTPgammaS incubated 30 mins prior to substrate addition measured after 1 hr by topcount scintillation counting analysis; assay type: functional, cell-based
Sphingosine 1-phosphate receptor 1, sequence (P21453 whole entry): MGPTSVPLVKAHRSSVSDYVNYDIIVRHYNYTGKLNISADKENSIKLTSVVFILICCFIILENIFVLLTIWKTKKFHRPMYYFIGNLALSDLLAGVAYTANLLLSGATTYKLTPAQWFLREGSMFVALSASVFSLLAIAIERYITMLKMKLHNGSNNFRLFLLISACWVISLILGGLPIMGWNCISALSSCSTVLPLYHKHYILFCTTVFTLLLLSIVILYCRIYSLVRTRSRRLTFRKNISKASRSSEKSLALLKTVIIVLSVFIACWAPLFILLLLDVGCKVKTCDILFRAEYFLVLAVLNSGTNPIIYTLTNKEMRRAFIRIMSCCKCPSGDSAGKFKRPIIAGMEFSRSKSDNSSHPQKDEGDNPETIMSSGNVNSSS

[3] = AUC (0 to 24 hrs) in Wistar rat mesenteric lymph at 10 mg/kg, po; assay type: ADME, organism-based, Mesenteric lymph node; parameters: time < 24 hr, dose 10 mg/kg, route oral; details: in vivo
[4] = Tmax in Wistar rat mesenteric lymph at 10 mg/kg, po; assay type: ADME, organism-based, Mesenteric lymph node; parameters: dose 10 mg/kg, route oral
In short: (§1)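 Male Wistar rats given 10 mg/kg orally in 5% DMSO/succinylated gelatin. At selected times, anesthesia with thiobutobarbital 150 mg/kg ip, laparotomy and thoracic lymph duct catheter. Mesenteric lymph collected for at least 10 min, with a plasma sample at mid-collection. Methanol precipitation, then LC-MS-MS with internal standard.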

[5] = Cmax in Wistar rat mesenteric lymph at 10 mg/kg, po; assay type: ADME, organism-based, Mesenteric lymph node; parameters: dose 10 mg/kg, route oral; in short: as §1
Plasma = experiment: AUC (0 to 24 hrs) in Wistar rat plasma at 10 mg/kg, po; assay type: ADME, organism-based; parameters: time < 24 hr, dose 10 mg/kg, route oral; details: in vivo
[6] = Cmax in Wistar rat plasma at 10 mg/kg, po; assay type: ADME, organism-based; parameters: dose 10 mg/kg, route oral; in short: as §1
[7] = Tmax in Wistar rat plasma at 10 mg/kg, po; assay type: ADME, organism-based; parameters: dose 10 mg/kg, route oral; in short: as §1
[8] = Lipophilicity, log D of the compound at pH 7.4; assay type: physicochemical; details: buffer
Rattus norvegicus [9] = experiment: Lymphopenic activity in Wistar rat assessed as reduction in blood lymphocyte count at 10 mg/kg, po after 24 hrs; assay type: functional
In short: (§2)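 Normotensive male Wistar rats given 1–10 mg/kg by gavage in 5% DMSO/7.5% succinylated gelatin. Blood taken before and 3, 6 and 24 h after dosing, with later times for some compounds. Lymphocytes counted by hematology analyzer. % LC change calculated per animal relative to the predose value (=100%). Mean ± SEM.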

Rattus norvegicus [10] = experiment: Lymphopenic activity in Wistar rat assessed as reduction in blood lymphocyte count at 10 mg/kg, po after 6 hrs; assay type: functional; parameters: scale not given: the % may be the effect or the level left; in short: as §2
Rattus norvegicus [11] = experiment: Lymphopenic activity in Wistar rat assessed as reduction in blood lymphocyte count at 10 mg/kg, po after 3 hrs; assay type: functional; parameters: scale not given: the % may be the effect or the level left; in short: as §2
Homo sapiens = species on record: Homo sapiens; experiment: Selectivity ratio of EC50 for human recombinant S1P3 receptor to EC50 for human recombinant S1P1 receptor
In short: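 GDP was 1 μM for S1P1 and 3 μM for S1P3. Compounds (up to 10 μM) were preincubated 30 min at rt, then incubated 1 h at rt. Bound label was counted after filtration. 10 μM S1P defined maximum. EC50s are geometric means of ≥3 independent duplicate runs.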

Row | Compound | pEC50 [1] | pEC50 [2] | also measured
1 | CCc1sc(C(=O)CCc2cc(C)c(OCC(O)CO)c(C)c2)c2c1C[C@@H](O)CC2 (mixture of isomers) | < 5.00 | 6.07 | 
2 | Cc1cc(CCC(=O)c2sc(C)c3c2CCC(C)(C)C3)cc(C)c1OCC(O)CNC(=O)CO (racemic) | 6.41 | 9.30 | 
3 | Cc1cc(CCC(=O)c2sc(C)c3c2CCC(C)(C)C3)cc(C)c1O | < 5.00 | 7.68 | 
4 | Cc1cc(CCC(=O)c2sc(C)c3c2CCC(C)(C)C3)cc(C)c1OCCO | 5.35 | 7.72 | 
5 | CCc1sc(C(=O)CCc2cc(C)c(OC[C@@H](O)CO)c(C)c2)c2c1CC1(CC2)CC1 | 6.09 | 8.96 | 
6 | CCc1sc(C(=O)CCc2cc(C)c(OCC(O)CO)c(C)c2)c2c1C[C@@](C)(O)CC2 (mixture of isomers) | < 5.00 | 7.10 | 
7 | CCc1cc(CCC(=O)c2sc(OC)c3c2CCC(C)(C)C3)cc(C)c1OCC(O)CNC(=O)CO (racemic) | 5.41 | 8.89 | 
8 | CCc1cc(CCC(=O)c2sc(C)c3c2CCC(C)(C)C3)cc(C)c1OCC(O)CNC(=O)CO (racemic) | 5.35 | 8.92 | 
9 | CCCc1ccc(-c2nc(-c3cc(C)c(OCC(O)CNC(=O)CO)c(C)c3)no2)s1 (racemic) | 5.94 | 9.05 | % change in blood lymphocyte count from predose (Rattus norvegicus [9]): 31%; Activity (Rattus norvegicus [10]): -59%; Activity (Rattus norvegicus [11]): -65%
10 | CCc1sc(C(=O)CCc2cc(C)c(OCC(O)CO)c(C)c2)c2c1CC(C)CC2 (mixture of isomers) | 6.22 | 8.80 | 
11 | CCc1cc(-c2noc(-c3scc4c3CCC(C)(C)C4)n2)cc(C)c1OCC(O)CNC(=O)CO (racemic) | 6.50 | 8.77 | Ratio EC50 (Homo sapiens): 100
12 | Cc1cc(CCC(=O)c2sc(C)c3c2CCC(C)(C)C3)cc(C)c1OC[C@@H](O)CO | 5.85 | 8.59 | Ratio EC50 (Homo sapiens): 100
13 | Cc1cc(CCC(=O)c2sc(C)c3c2CCC(C)(C)C3)cc(C)c1OCC(O)CN1CC(C(=O)O)C1 (racemic) | 5.76 | 8.37 | 
14 | Cc1cc(CCC(=O)c2sc(C)c3c2CCC(C)(C)C3)cc(C)c1CCC(=O)O | < 5.00 | 7.68 | 
15 | Cc1cc(CCC(=O)c2sc(C)c3c2CCC(C)(C)C3)cc(C)c1OCCN | 5.07 | 8.21 | 
16 | CCc1sc(C(=O)CCc2cc(C)c(OCC(O)CO)c(C)c2)c2c1C[C@@H](N(C)C)CC2 (mixture of isomers) | < 5.00 | 5.80 | 

Molecules with a higher pEC50 [1], results first:

Row | pEC50 [1] | pEC50 [2] | Compound | also measured
17 | 8.24 | 8.85 | CCc1cc(-c2noc(-c3sc(CC)c4c3CCC(C)(C)C4)n2)cc(C)c1OCCNCCC(=O)O | AUC [3]: 60400 ng·h/mL; Tmax [4]: 0.75 h; Cmax [5]: 9530 ng/mL; AUC (Plasma): 16300 ng·h/mL; Cmax [6]: 813 ng/mL; Tmax [7]: 8 h; logD [8]: 4.9
18 | 6.76 | 9.05 | CCc1cc(-c2noc(-c3sc(CC)c4c3CCCC4)n2)cc(C)c1OC[C@@H](O)CNC(=O)CO | 
19 | 6.91 | 8.82 | CCc1cc(-c2noc(-c3sc(C)c4c3CCC(C)(C)C4)n2)cc(C)c1OCC(O)CNC(=O)CO (racemic) | 
20 | 7.62 | 8.96 | CCc1cc(-c2noc(-c3sc(CC)c4c3CCC3(CC3)C4)n2)cc(C)c1OC[C@@H](O)CNC(=O)CO | 
21 | 7.08 | 8.74 | CCc1cc(-c2noc(-c3sc(OC)c4c3CCC(C)(C)C4)n2)cc(C)c1OC[C@@H](O)CNC(=O)CO | 
22 | 6.76 | 8.18 | CCc1c(-c2nc(-c3cc(C)c(OCC(O)CNC(=O)CO)c(C)c3)no2)sc(C)c1CC(C)C (racemic) | % change in blood lymphocyte count from predose (Rattus norvegicus [9]): -25%; Activity (Rattus norvegicus [10]): -40%; Activity (Rattus norvegicus [11]): -30%
23 | 7.21 | 9.40 | CCc1sc(C(=O)CCc2cc(C)c(OC[C@@H](O)CO)c(C)c2)c2c1CC1(CCCC1)CC2 | 
24 | 7.96 | 8.33 | CCc1cc(-c2noc(-c3sc(CC)c4c3CCC3(CCCC3)C4)n2)cc(C)c1OC[C@@H](O)CNC(=O)CO | 
